Columns and labels:
Type in all cases: cell-based
[1] = target: D(2) dopamine receptor (Homo sapiens) (UniProt P14416); assay: Negative allosteric modulation of human D2LR expressed in Flp-In-CHO cells assessed as inhibition of dopamine-indued ERK1/2 phosphorylation by measuring negative co-operativity factor preincubated for 30 mins followed by dopamine addition and measured after 5 mins by AlphaScreen assay
Procedure, shortened: (§1)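 pERK1/2 signalling through the long D2 isoform (D2LR) expressed in FlpIn CHO cells. Test ligands were measured against increasing dopamine concentrations. Curves were fitted with an operational model of allosterism (functional affinity KB, cooperativity α, efficacy modulation β, net αβ) and with a Gaddum-Schild model (KB, Schild slope). The better fit was chosen by F-test. Mean ± SEM of three experiments run in duplicate.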

[2] = target: D(2) dopamine receptor (Homo sapiens) (UniProt P14416); assay: (§2) Negative allosteric modulation of human D2LR expressed in Flp-In-CHO cells assessed as inhibition of dopamine-indued ERK1/2 phosphorylation preincubated for 30 mins followed by dopamine addition and measured after 5 mins by AlphaScreen assay relative to control; procedure, shortened: as §1
[3] = target: D(2) dopamine receptor (Homo sapiens) (UniProt P14416); assay: Negative allosteric modulation of human D2LR expressed in Flp-In-CHO cells assessed as inhibition of dopamine-indued ERK1/2 phosphorylation preincubated for 30 mins followed by dopamine addition and measured after 5 mins by AlphaScreen assay; procedure, shortened: as §1
[4] = target: D(2) dopamine receptor (Homo sapiens) (UniProt P14416); assay: as §2, with “phosphorylation by measuring effect on dopamine efficacy” for “phosphorylation”; procedure, shortened: as §1
[5] = target: D(2) dopamine receptor (Homo sapiens) (UniProt P14416); assay: Negative allosteric modulation of human D2LR expressed in Flp-In-CHO cells assessed as inhibition of dopamine-indued ERK1/2 phosphorylation by measuring effect on dopamine efficacy preincubated for 30 mins followed by dopamine addition and measured after 5 mins by AlphaScreen assay; procedure, shortened: as §1
[6] = target: D(2) dopamine receptor (Homo sapiens) (UniProt P14416); assay: Negative allosteric modulation of human D2LR expressed in Flp-In-CHO cells assessed as inhibition of dopamine-indued ERK1/2 phosphorylation by measuring co-operativity factor preincubated for 30 mins followed by dopamine addition and measured after 5 mins by AlphaScreen assay; procedure, shortened: as §1
[7] = target: D(2) dopamine receptor (Homo sapiens) (UniProt P14416); assay: Negative allosteric modulation of human D2LR expressed in Flp-In-CHO cells assessed as inhibition of dopamine-indued ERK1/2 phosphorylation by measuring co-operativity factor preincubated for 30 mins followed by dopamine addition and measured after 5 mins by AlphaScreen assay relative to control; procedure, shortened: as §1

Chain of D(2) dopamine receptor (Homo sapiens) (P14416 whole entry, canonical isoform): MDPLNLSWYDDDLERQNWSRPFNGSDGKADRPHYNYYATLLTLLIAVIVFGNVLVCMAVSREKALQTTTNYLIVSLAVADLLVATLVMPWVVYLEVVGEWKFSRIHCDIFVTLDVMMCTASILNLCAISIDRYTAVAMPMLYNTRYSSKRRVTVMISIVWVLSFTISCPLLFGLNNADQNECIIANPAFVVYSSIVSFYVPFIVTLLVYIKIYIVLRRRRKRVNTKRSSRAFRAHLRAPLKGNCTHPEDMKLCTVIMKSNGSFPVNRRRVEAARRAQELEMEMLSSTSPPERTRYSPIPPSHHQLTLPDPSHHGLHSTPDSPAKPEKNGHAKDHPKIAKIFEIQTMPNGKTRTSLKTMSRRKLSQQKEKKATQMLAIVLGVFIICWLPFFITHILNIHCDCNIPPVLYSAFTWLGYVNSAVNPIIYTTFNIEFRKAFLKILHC

Row | SMILES | Activity [1] | log(activity) [1] | fold change (FC) [2] | Kb [3] [nM] | pKb [3] | fold change (FC) [4] | Activity [5] | log(activity) [5] | Activity [6] | log(activity) [6] | fold change (FC) [7]
1 | N#Cc1ccc2c(c1)CN(CC[C@H]1CC[C@H](NC(=O)c3cc4sccc4[nH]3)CC1)CC2 | – | – | – | 87 | 7.06 | – | – | – | – | – | –
2 | N#Cc1ccc2c(c1)CN(CC[C@H]1CC[C@H](NC(=O)c3c[nH]c4ccccc34)CC1)CC2 | – | – | – | 63 | 7.2 | – | – | – | – | – | –
3 | N#Cc1ccc2c(c1)CN(CC[C@H]1CC[C@H](NC(=O)c3cnn4ccccc34)CC1)CC2 | – | – | – | 40 | 7.39 | – | – | – | – | – | –
4 | N#Cc1ccc2c(c1)CN(CC[C@H]1CC[C@H](NC(=O)c3c[nH]c4cccnc34)CC1)CC2 | – | – | – | 0.148 | 9.83 | 6 | 0.16 | -0.8 | 0.048 | -1.32 | 21
5 | N#Cc1ccc2c(c1)CN(CC[C@H]1CC[C@H](NC(=O)c3c[nH]c4ncccc34)CC1)CC2 | 0.032 | -1.5 | 32 | 34 | 7.47 | – | – | – | – | – | –
6 | N#Cc1ccc2c(c1)CN(CC[C@H]1CC[C@H](NC(=O)c3cnc4ccccn34)CC1)CC2 | 0.0048 | -2.31 | 210 | 24 | 7.62 | – | – | – | – | – | –
7 | N#Cc1ccc2c(c1)CN(CC[C@H]1CC[C@H](NC(=O)c3cc4ccncc4[nH]3)CC1)CC2 | 0.00055 | -3.26 | 1800 | 2.7 | 8.57 | – | – | – | – | – | –
8 | N#Cc1ccc2c(c1)CN(CC[C@H]1CC[C@H](NC(=O)c3c[nH]c4ccncc34)CC1)CC2 | – | – | – | 3.5 | 8.46 | – | – | – | – | – | –
9 | N#Cc1ccc2c(c1)CN(CC[C@H]1CC[C@H](NC(=O)c3cc4ccccn4n3)CC1)CC2 | 0.03 | -1.52 | 33 | 165 | 6.78 | – | – | – | – | – | –
10 | N#Cc1ccc2c(c1)CN(CC[C@H]1CC[C@H](NC(=O)c3c[nH]c4cnccc34)CC1)CC2 | 0.0036 | -2.44 | 275 | 10 | 8 | – | – | – | – | – | –
11 | N#Cc1ccc2c(c1)CN(CC[C@H]1CC[C@H](NC(=O)c3cc4c(F)cccc4[nH]3)CC1)CC2 | 0.032 | -1.5 | 32 | 47 | 7.33 | – | – | – | – | – | –

Continued, values first:

Row | Activity [1] | log(activity) [1] | fold change (FC) [2] | Kb [3] [nM] | pKb [3] | fold change (FC) [4] | Activity [5] | log(activity) [5] | Activity [6] | log(activity) [6] | fold change (FC) [7] | SMILES
12 | 0.3 | -0.52 | 3 | 617 | 6.21 | – | – | – | – | – | – | COc1cccc2[nH]c(C(=O)N[C@H]3CC[C@H](CCN4CCc5ccc(C#N)cc5C4)CC3)cc12
13 | 0.016 | -1.79 | 62 | 4.5 | 8.35 | – | – | – | – | – | – | N#Cc1ccc2c(c1)CN(CC[C@H]1CC[C@H](NC(=O)c3cc4cccc(F)c4[nH]3)CC1)CC2
14 | – | – | – | 25 | 7.6 | – | – | – | – | – | – | COc1ccc2cc(C(=O)N[C@H]3CC[C@H](CCN4CCc5ccc(C#N)cc5C4)CC3)[nH]c2c1
15 | 0.065 | -1.19 | 15 | 219 | 6.66 | – | – | – | – | – | – | N#Cc1ccc2c(c1)CN(CC[C@H]1CC[C@H](NC(=O)c3cc4ccc(F)cc4[nH]3)CC1)CC2
16 | 0.016 | -1.8 | 63 | 6.8 | 8.17 | – | – | – | – | – | – | N#Cc1ccc2c(c1)CN(CC[C@H]1CC[C@H](NC(=O)c3cc4cc(F)ccc4[nH]3)CC1)CC2
17 | – | – | – | 51 | 7.29 | – | – | – | – | – | – | COc1cccc2cc(C(=O)N[C@H]3CC[C@H](CCN4CCc5ccc(C#N)cc5C4)CC3)[nH]c12
18 | 0.038 | -1.42 | 26 | – | 7.63 | – | – | – | – | – | – | N#Cc1ccc2c(c1)CN(CC[C@H]1CC[C@H](NC(=O)c3cc4cccnc4[nH]3)CC1)CC2
19 | – | – | – | 2 | 8.7 | – | – | – | – | – | – | COc1ccc2[nH]c(C(=O)N[C@H]3CC[C@H](CCN4CCc5ccc(C#N)cc5C4)CC3)cc2c1

From ChEMBL document CHEMBL4308838, “Subtle Modifications to the Indole-2-carboxamide Motif of the Negative Allosteric Modulator N-(( trans)-4-(2-(7-Cyano-3,4-dihydroisoquinolin-2(1 H)-yl)ethyl)cyclohexyl)-1 H-indole-2-carboxamide (SB269652) Yield Dramatic Changes in Pharmacological Activity at the Dopamine D2 Receptor” (J Med Chem, 2018)
